Experimental findings from ChEMBL document CHEMBL3745678, “Novel β-Carboline/Hydroxamic Acid Hybrids Targeting Both Histone Deacetylase and DNA Display High Anticancer Activity via Regulation of the p53 Signaling Pathway” (J Med Chem, 2015) are described below.

Molecules are shown by their SMILES. Active and inactive are the calls of the source. The calls are words filed in the database; no cut-off is given here.

For one assay, the target named is Histone deacetylase. Briefly: Inhibition of HDAC in human HeLa cell nuclear extract using Boc-Lys (Ac)-AMC as substrate after 60 mins by fluorometric analysis. It counts as cell-based.
A further assay has as its system HCT-116. Kind of assay: Antiproliferative activity against human HCT116 cells at 25 uM after 48 hrs by MTT assay. The class given is functional, cell-based. The procedure, abridged: (§1)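 Single-point screen at 25 µM in HCT116, SW620 and LOVO cells. Cells seeded at 10^4 cells/ml in DMEM + 10% FBS and left to adhere overnight at 37 °C, 5% CO2. MTT read 48 h after dosing with 0.1% DMSO as the negative control. Inhibition % = (1 − OD treated/OD control) × 100; mean ± SD of three measurements.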

For another assay, the system named is SW-620. Kind of assay: Antiproliferative activity against human SW620 cells at 25 uM after 48 hrs by MTT assay. The class given is functional, cell-based. In short, it runs like this: as §1
(Tetrazolium dyes change colour on reduction, which living cells bring about.)

Assay [1] concerns LoVo. Briefly: Antiproliferative activity against human LoVo cells at 25 uM after 48 hrs by MTT assay. It counts as functional, cell-based. The procedure, abridged:
as §1

Assay [2] in a line: Antiproliferative activity against human HCT116 cells assessed as cell viability after 48 hrs by MTT assay. The class given is functional, cell-based, HCT-116. The following applies: Homo sapiens, HCT-116, 48 h.
Assay [3] can be described thus: Antiproliferative activity against human SW620 cells assessed as cell viability after 48 hrs by MTT assay. It counts as functional, cell-based. The following applies: SW-620, 48 h.
In assay [4] the test system is LoVo. Kind of assay: Antiproliferative activity against human LoVo cells assessed as cell viability after 48 hrs by MTT assay. It counts as functional, cell-based.
A further assay has as its system SW480. Kind of assay: Antiproliferative activity against human SW480 cells assessed as cell viability after 48 hrs by MTT assay. The class given is functional, cell-based. The note with it: SW480, 48 h.

One may read the IC50 as the concentration at which inhibition is half-maximal. The molecule `O=C(CCNC(=O)c1cc2c(cn1)[nH]c1ccccc12)NO` returned an IC50 against Histone deacetylase of 3.23 µM. For the same molecule, the result in the assay on HCT-116, with SW-620 and in the assay with LoVo [1] was inactive.
With `COc1ccc(-c2nc(C(=O)NCCCCCC(=O)NO)cc3c2[nH]c2ccccc23)cc1`, the 50% inhibitory concentration (IC50) on Histone deacetylase came out at 1.17 µM; in assay [2] it was 7.16 µM; in assay [3], 8.06 µM; in the assay on LoVo [4] it was 7.9 µM; in the assay with SW480, 9.83 µM. Moreover, the outcome with HCT-116, in the assay with SW-620 and in the assay on LoVo [1] was Active.
Take `COc1ccc(-c2nc(NC(=O)NCCCCCC(=O)NO)cc3c2[nH]c2ccccc23)cc1`: the IC50 against Histone deacetylase came out at 0.82 µM; in assay [2] it was 4.84 µM; in assay [3], 6.25 µM; with LoVo [4], 7.34 µM; in the assay on SW480, 5.09 µM.
On to `COc1ccc(-c2nc(C(=O)NCC(=O)NO)cc3c2[nH]c2ccccc23)cc1`, for which the IC50 against Histone deacetylase was 3.02 µM; in assay [2] it was over 12.5 µM; in assay [3] it was 6.92 µM; in the assay with LoVo [4], over 12.5 µM; with SW480, 10.5 µM. Also, the outcome in the assay on HCT-116, with SW-620 and with LoVo [1] was Active.
`COc1ccc(-c2nc(NC(=O)NCCCCCC(=O)NO)cc3c4ccccc4n(C)c23)cc1`: the IC50 on Histone deacetylase was 1.05 µM; in assay [2], 8.76 µM; in assay [3], 9.53 µM; with LoVo [4] it was over 12.5 µM; in the assay on SW480, over 12.5 µM.
Turning to `COc1ccc(-c2nc(C(=O)NCCC(=O)NO)cc3c2[nH]c2ccccc23)cc1`, the IC50 on Histone deacetylase is 1.31 µM; in assay [2], 8.64 µM; in assay [3] it was 6.73 µM; with LoVo [4], 9.01 µM; in the assay on SW480, 11.2 µM. In addition, the result in the assay with HCT-116, in the assay with SW-620 and with LoVo [1] was Active.
Regarding `COc1ccc(-c2nc(C(=O)NCCCCC(=O)NO)cc3c2[nH]c2ccccc23)cc1`, the half-maximal inhibitory concentration (IC50) was found to be 0.81 µM on Histone deacetylase; 3.35 µM in assay [2]; 2.53 µM in assay [3]; 5.28 µM with LoVo [4]; 4.43 µM in the assay on SW480. Moreover, the result in the assay with HCT-116, with SW-620 and in the assay on LoVo [1] was Active.
Regarding `Cc1nc(C(=O)NCCCC(=O)NO)cc2c1[nH]c1ccccc12`, on Histone deacetylase, the IC50 came to 1.21 µM. In addition, the outcome in the assay with HCT-116, in the assay with SW-620 and in the assay on LoVo [1] was inactive.
As to `COc1ccc(-c2nc(NC(=O)NCC(=O)NO)cc3c4ccccc4n(C)c23)cc1`, the IC50 is 3.16 µM on Histone deacetylase; 9.3 µM in assay [2]; 8.36 µM in assay [3]; over 12.5 µM with LoVo [4]; 9.81 µM with SW480.
Molecule `O=C(CCCCNC(=O)c1cc2c(cn1)[nH]c1ccccc12)NO` displayed an IC50 against Histone deacetylase of 1.43 µM. The outcome in the assay on HCT-116, in the assay on SW-620 and with LoVo [1] was inactive.
In turn, `Cc1nc(C(=O)NCCCCCC(=O)NO)cc2c1[nH]c1ccccc12` registered an IC50 against Histone deacetylase of 1.43 µM. The result in the assay on HCT-116, in the assay on SW-620 and in the assay on LoVo [1] was inactive.
As to `COc1ccc(-c2nc(NC(=O)NCCCCC(=O)NO)cc3c4ccccc4n(C)c23)cc1`, the IC50 at Histone deacetylase was found to be 0.86 µM; in assay [2], 3.87 µM; in assay [3], 5.09 µM; with LoVo [4] it was 6.24 µM; in the assay with SW480 it was 5.8 µM.
As for `Cc1nc(C(=O)NCCC(=O)NO)cc2c1[nH]c1ccccc12`, at Histone deacetylase, the IC50 was 2.45 µM. Moreover, the result in the assay on HCT-116, with SW-620 and with LoVo [1] was inactive.
Take `O=C(CCCCCNC(=O)c1cc2c(cn1)[nH]c1ccccc12)NO`: the 50% inhibitory concentration (IC50) against Histone deacetylase was determined as 1.81 µM. Moreover, the outcome with HCT-116, with SW-620 and in the assay on LoVo [1] was inactive.
With `O=C(CCCNC(=O)c1cc2c(cn1)[nH]c1ccccc12)NO`, at Histone deacetylase, the IC50 is 1.56 µM. Also, the outcome in the assay with HCT-116, in the assay on SW-620 and in the assay on LoVo [1] was inactive.
As to `COc1ccc(-c2nc(NC(=O)NCC(=O)NO)cc3c2[nH]c2ccccc23)cc1`, the concentration for half-maximal inhibition (IC50) against Histone deacetylase was 2.24 µM; in assay [2], 8.52 µM; in assay [3], 7.12 µM; with LoVo [4] it was 9.36 µM; in the assay on SW480 it was 10.1 µM.
The like results for `COc1ccc(-c2nc(NC(=O)NCCC(=O)NO)cc3c4ccccc4n(C)c23)cc1` were, in that order, 1.33 µM, 4.27 µM, 5.02 µM, 5.66 µM and 4.4 µM.
On to `O=C(CNC(=O)c1cc2c(cn1)[nH]c1ccccc12)NO`, for which the IC50 against Histone deacetylase turned out to be 6.17 µM. For the same molecule, the outcome in the assay with HCT-116, with SW-620 and with LoVo [1] was inactive.
Regarding `Cc1nc(C(=O)NCC(=O)NO)cc2c1[nH]c1ccccc12`, at Histone deacetylase, the IC50 is 5.37 µM. The outcome in the assay with HCT-116, in the assay on SW-620 and in the assay on LoVo [1] was inactive.
Turning to `Cc1nc(C(=O)NCCCCC(=O)NO)cc2c1[nH]c1ccccc12`, at Histone deacetylase, the half-inhibitory concentration (IC50) was determined as 1.26 µM. For the same molecule, the outcome in the assay with HCT-116, in the assay with SW-620 and in the assay with LoVo [1] was inactive.
